Compound activity from PubChem.
This is a sample that favours compounds with a hit; in the whole collection about 9.6% have one here.
APP transl inh: inhibitors of APP translation via 5'UTR reporter, primary screen, APP 5'UTR luciferase, SH-SY5Y cells; SH-SY5Y APP 5'UTR-luciferase reporter, luminescence; inhibition, % at 2 µM; 190,000 tested, 0.82% active; AID 1285, 2008;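 active = inhibition above a set limit, derived from the sample mean plus 3 SD, cut at about 45% in these data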
MT stabilize HCS: microtubule stabilizers in HeLa cells, primary screen, imaging, high-content imaging; AID 2205, 2009; 200,000 tested, 0.83% active; HeLa tubulin immunostaining HCS, 24 h; share of cells brighter than vehicle mean+2SD; % tubulin-high responders, % at 10 µM;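 active = plate Z-score above 3 for both tubulin-high and condensed-nucleus cell shares, with cell loss under 80%, at 10 µM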;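 note: anti alpha tubulin signal scored within the nucleus-defined area of each cell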
Lmaj promast: Leishmania major promastigote growth inhibition, primary screen; Leishmania major promastigotes, resazurin fluorescence viability; inhibition, % at 10 µM; 200,000 tested, 9% active; AID 1063, 2008; in the data active = inhibition above about 50%;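 note: promastigotes grown with compound for 44 hours at 28 °C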
Ba/F3 V617F tox: reduced viability of JAK2V617F-dependent Ba/F3 cells, primary screen, JAK2V617F inhibitor project, cell-based, Ba/F3 EpoR-JAK2V617F, luminescence; ATP luminescence; inhibition, % at 5.6 µM; 220,000 tested, 1.1% active; AID 1446, 2008;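 active = inhibition above the campaign mean plus 3 SD over all tested compounds, cut at about 24% in these data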;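 note: cytokine-independent growth of Ba/F3 cells driven by EpoR plus mutant JAK2; 0% = DMSO-treated cells and 100% = JAK inhibitor I control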
BaF3 tox: parental Ba/F3 cell viability inhibition, counter-screen for JAK2V617F inhibitor project, murine pro-B, CellTiter-Glo luminescence; inhibition, % at 5.6 µM; CellTiter-Glo ATP luminescence; 220,000 tested, 1.1% active; AID 1486, 2009;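 active = inhibition above a per-campaign cutoff, the mean inhibition of all tested compounds plus 3 SD, cut at about 27% in these data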;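 note: 0% = DMSO wells and 100% = JAK Inhibitor I control wells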
bCat nuc transl: modulators of beta-catenin nuclear translocation, primary screen, imaging, HeLa cells, immunofluorescence, high-content; nuclear translocation activity, % at 5 µM; 190,000 tested, 0.3% active; AID 1665, 2009;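 active = nuclear translocation activity above 50% at 5 µM, with a well cell count of 50 or more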;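 note: per-cell ratio of nuclear to cytoplasmic median beta-catenin stain intensity; plate controls were DMSO negative control for no effect and GSK-3 inhibitor IX positive control for full effect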
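Test system: HeLa cells, endogenous beta-catenin; Compound: single 5 µM dose plus 0.02–20 µM confirmation series; Times: compound exposure 24 h at 37°C; Signal: fluorescence imaging of beta-catenin antibody stain plus DAPI; Read-out: % activation, nuclear-to-cytoplasmic median beta-catenin signal ratio per cell.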
Numbers without * were called inactive; / = no result given.

SMILES	APP transl inh	MT stabilize HCS	Lmaj promast	Ba/F3 V617F tox	BaF3 tox	bCat nuc transl
COc1ccc(CCNCC(O)Cn2c3ccccc3c3ccccc32)cc1OC (centres undefined)	-6	16	100*	2	11	4
O=C(C1=C[C@@H](c2ccc3c(c2)OCO3)C[C@@H](OCCCCO)O1)N1CCN(Cc2ccc3c(c2)OCO3)CC1	10	1	23	-1	1	-1
COc1cc(OC)cc(C(=O)N/N=C/c2ccc(OC)c(COc3ccc(F)cc3)c2)c1	87*	16	8	10	55*	213*
Cc1ccc(CC(NC(=O)c2ccccc2)C(=O)NCC(=O)O)cc1 (centres undefined)	17	2	-3	0	4	-3
COc1ccc(CN(C(=O)Cc2c[nH]c3ccccc23)C(C(=O)NC2CCCCC2)c2ccc(C)o2)cc1 (centres undefined)	-11	2	69*	0	0	0
CC(=O)c1csc(CS(=O)(=O)c2ccccn2)n1	/	/	/	0	1	-1
CC1CCN(CCCCOc2ccccc2-c2ccccc2)CC1	0	3	99*	-1	2	-4
COc1ccc(OC)c(/C=N/NC(=O)CNC(=O)c2ccc(S(=O)(=O)N3CCOCC3)cc2)c1	-7	1	65*	0	8	-2
CC(C1CC1)N(Cc1ccccc1)C(=S)Nc1ccccc1 (centres undefined)	-23	3	4	-1	8	2
Cc1ccc2[nH]c3c(N4CCCCCC4)ncnc3c2c1	-3	6	60*	46*	48*	-1
CN(C)[C@@H](CO)c1nnc([C@H](Cc2ccc(O)cc2)NC(=O)C2CCNCC2)o1	4	1	-6	3	0	2
Cc1noc(C)c1C(=O)N(C)Cc1ccccc1	/	/	/	-7	-4	-3
CCOc1ccccc1Nc1nc(-c2sc(NC(=O)c3ccco3)nc2C)cs1	18	14	99*	4	2	8
O=C1CC(C(=O)O)C2(CCCC2)O1 (centres undefined)	5	4	-4	-3	-1	/
O=C(c1cc2sccc2n1Cc1ccc(F)cc1)N1CCCc2ccccc21	58*	2	78*	-3	-3	-2
O=C(Cc1ccc(-n2cccc2)cc1)NCc1ccccc1Cl	5	25*	0	-1	6	63*
O=C(CCc1n[nH]c(=O)[nH]c1=O)Nc1cccc([N+](=O)[O-])c1	-5	4	-3	0	2	0
Cc1ccc(NS(=O)(=O)c2ccc(C)c(C(=O)N3CCN(C)CC3)c2)cc1	-9	2	-9	2	5	-5
COc1cc(OC)c(C2=NOC(C(=O)NCCc3ccccc3)C2)cc1Cl (centres undefined)	1	2	41	-1	3	-2
Cc1cc2nc(/N=C(\N)NC(=O)C(C)C)nc(C)c2cc1C	/	/	/	12	30*	2
CCOC(=O)N1CCN(CCC(=O)c2ccc(OC)cc2)CC1	-12	2	82*	6	12	0
COc1cc(OC)c(C2N(C)c3ccccc3N2C)cc1OC	-11	2	-1	53*	59*	-1
NNc1nc2c(Cl)c(Cl)ccc2s1	-24	4	99*	-1	5	-1
O=C(Nc1nccs1)c1cc(-c2ccccc2)nc2ccccc12	4	1	90*	3	6	/
COc1cccc(C(=O)Oc2cc(-c3ccccc3)no2)c1	2	1	-6	-5	1	/
CCOC(=O)c1cc2c(=O)n3cccc(C)c3nc2n(C)c1=N	-20	5	98*	1	5	-5
CCC1=NC(c2ccccc2Cl)N(O)C1(C)C (centres undefined)	-1	3	-4	7	4	0
CC1(C)Cc2ccccc2C(/C(=N\Nc2cccc(Cl)c2)C(N)=O)=N1	-15	2	98*	1	4	-1
